# Diaph act CS = activates diaphorase or chemically reduces, flagging diaphorase assay artifacts; Diaphorase/resazurin coupled assay, resorufin fluorescence, 16 min; hits give high values; 1 = vehicle wells, 0 = NADH-free wells; activation factor at 20 µM; 190,000 tested, 0.005% active;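 active = diaphorase activity raised at least twofold by the compound at 20 µM; inactive = activation factor below 2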
#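 Material: purified diaphorase enzyme from Clostridium kluyveri; Also added: 0.114 mM NADH and 0.1 mM resazurin, final amounts; Doses: single compound dose of 20 µM, 1% DMSO final; Times: 16 min enzyme reaction, ambient temperature; Detection: resorufin fluorescence, excitation 544 nm, emission 590 nm; Measure: increased resorufin signal from activators or reducing compounds.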
# GSH fluor = compound fluoresces at 488/530 nm on GSH beads; AID 1776; 190,000 tested, 0.25% active; fluorescence (KMESF) at 10 µM; GSH beads flow cytometry, compound fluorescence 488/530 nm; hits give high values; in the data active = fluorescence above about 89;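 also: glutathione beads carrying GST-tagged Bcl family fusion proteins plus one bare bead set; values are compound well signal with DMSO vehicle wells as background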
# Avidin bead fluor = compound fluoresces at 488/530 nm on avidin beads | compound fluorescence 488/530 nm, flow cytometry; hits give high values | fluorescence (KMESF) at 10 µM | 220,000 tested, 0.38% active | AID 1775; in the data active = fluorescence above about 47
# p47phox inh = blocks human p47phox regulatory protein of NADPH oxidases | AID 1274 | inhibition, % at 24.7 µM | p47phox/p22phox peptide binding, fluorescence polarization, 2 h | 220,000 tested, 0.53% active | P14598;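 active = inhibition above about 30%, limit read from the data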;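 also: 0% = p47phox with labelled peptide and 100% = labelled peptide alone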
# Target sequence (P14598 whole entry, looked up): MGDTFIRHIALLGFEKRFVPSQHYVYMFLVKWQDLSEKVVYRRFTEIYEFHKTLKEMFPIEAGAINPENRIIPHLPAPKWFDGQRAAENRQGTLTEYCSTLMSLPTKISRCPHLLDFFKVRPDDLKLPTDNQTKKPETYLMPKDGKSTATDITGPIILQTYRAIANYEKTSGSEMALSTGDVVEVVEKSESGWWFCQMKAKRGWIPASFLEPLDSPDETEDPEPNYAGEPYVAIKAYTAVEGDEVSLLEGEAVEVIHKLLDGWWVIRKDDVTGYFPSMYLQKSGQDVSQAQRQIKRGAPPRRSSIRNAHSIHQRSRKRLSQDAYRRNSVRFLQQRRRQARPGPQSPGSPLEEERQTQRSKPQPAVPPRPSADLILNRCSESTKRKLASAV
# PMI act satM6P = PMI (human) activation, high substrate; P34949; coupled PMI enzyme assay, resazurin fluorescence, 20 min; hits give high values; 1 = untreated enzyme, 0 = substrate-free blank; activation factor at 20 µM; 190,000 tested, 0.34% active; AID 1216;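 active = activation factor of 2 or more at 20 µM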
#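 Test system: human phosphomannose isomerase with PGI, G6PDH, diaphorase coupling enzymes / Doses: 20 µM compound, 1% DMSO / Times: enzyme reaction with compound 20 min at room temperature / Measured by: Diaphorase-driven resazurin-to-resorufin fluorescence, excitation 544, emission 590 nm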
# PMI activator = phosphomannose isomerase (human) activation | purified human PMI, coupled resazurin fluorescence, 20 min; hits give high values; 1 = vehicle control, 0 substrate-free wells | activation factor at 20 µM | 190,000 tested, 0.005% active;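 active = activation factor of 2 or more at 20 µM, relative to plate controls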
# Starred values were filed as active, the others as inactive; nt = not tested or not shown; ! = not confirmed by another sample. Only some compounds are listed: those with a hit (about 1.4% of all), similar ones and a draw of the others.
SMILES,Diaph act CS,GSH fluor,Avidin bead fluor,p47phox inh,PMI act satM6P,PMI activator
Cc1ccc(S(=O)(=O)NC2=NCN(C3CCCCC3)CN2)cc1,1,11,18,-9,1.1,1
COc1c(N2CCN(C(=S)NCc3ccccc3)C(C)C2)c(F)cc2c(=O)c(C(=O)O)cn(C3CC3)c12 (centres undefined),0.9,35,55*,3,1.1,0.9
Cc1ccc([N+](=O)[O-])cc1-c1ccc(/C=C(\C#N)c2[nH]nc(N)c2C#N)o1,0.8,26,6,38*,0.9,1
CC12CCC(C(=O)N3CCCCCC3)(OC1=O)C2(C)C (centres undefined),0.9,42,7,-16,1,1
Cc1ccc(S(=O)(=O)n2nc(C)cc2C)cc1,0.9,68,1,43*,1,1.1
Cc1ccc(NC(=O)O/N=C/c2c(C)nn(C(C)(C)C)c2C)cc1Cl,nt,nt,7,132*,nt,nt
CN1CCN(CCCN2c3ccccc3Sc3ccc(Cl)cc32)CC1,0.9,20,9,110*!,0.9,1
Cc1c(NC(=O)CSc2nnc(COc3ccccc3)n2-c2ccccc2)c(=O)n(-c2ccccc2)n1C,0.9,13,141*,-13,1.1,1
CCC(=O)Nc1ccc(S(=O)(=O)N2CCc3ccccc3C2)cc1,0.9,26,7,-3,0.9,1
O=C1c2ccccc2C(O)(c2ncc[nH]2)N1C1CCCCC1 (centres undefined),0.9,30,5,-15,1.1,1.1
CC(=O)OCCNc1cc(N2CCN(C)CC2)c2noc3c2c1C(=O)c1ccccc1-3,0.8,13,33,62*,0.5,0.9
N#Cc1ccc(/C=N/NC(=O)c2cccc(S(=O)(=O)N3CCOCC3)c2)cc1,0.9,11,10,-4,1.1,1.1
CC(C)(C)c1ccc(C(=O)NNC(=O)C2CCCCC2)cc1,0.9,17,6,31*,0.9,0.9
Cc1ccc(NC(=O)NCc2c(C)nn(C)c2C)cc1Cl,0.9,21,16,0,0.9,1
CC(C)(C)C(=O)CNCC(=O)C(C)(C)C,1.2,13,19,0,2.1*,1.8
Cc1ccc(NNS(=O)(=O)c2ccc(C)cc2)cc1,0.8,20,9,8,2*,1.1
O=C(O)c1cc(N/N=C/c2ccc3c(c2)OCO3)ccc1Cl,0.9,15,9,-4,1.2,1.4
CC(=O)Nc1ccc(NC(=O)c2cccc3c2-c2ccccc2C3=O)cc1,1,8,99*,-6,1,1
CN(C)c1nc(Nc2ccccc2)nc(Oc2ccc(=O)[nH]n2)n1,0.9,19,28,-2,1.1,1.1
Cc1ccsc1C(=O)OCC(=O)Nc1c(Cl)cccc1C(F)(F)F,1,11,3,-13,1,1
COc1ccc(/C=C\C(=O)NCC(=O)N/N=C/c2ccc(O)cc2O)cc1,nt,nt,5,-12,nt,nt
Cc1nnc(SCc2nnc(-c3ccccc3)o2)n(N)c1=O,0.8,264*,8,-19,0.9,0.9
CC(C)(C)OC(=O)N[C@@H](Cc1ccccc1)c1nnc(S(=O)(=O)Cc2ccccc2)o1,1,9,8,2,1.3,1.3
FC(F)Sc1nc(-c2ccccc2)c(-c2ccccc2)n1C(F)F,0.8,19,100*,1,0.8,0.8
COc1cc(NC(=O)COC(=O)c2ccc(S(=O)(=O)N3CC(C)CC(C)C3)cc2)c(C)cc1[N+](=O)[O-] (centres undefined),1,15,16,39*,0.9,0.7
COc1ccc(NC(=O)CSc2c(C)n[nH]c2C)cc1,1.2,16,8,-5,1.3,1.2
O=c1c2ccccc2sn1-c1ccc(S(=O)(=O)N2CCCC2)cc1,1.1,9,4,30*,0.9,0.6
C/C(=N/NC(=O)CNC(=O)c1ccccn1)c1ccc([N+](=O)[O-])cc1,1.1,11,8,-7,1.2,1.1
Cn1nc(C(F)(F)F)c(C(=O)Nc2ccc(C(F)(F)F)cc2)c1Cl,0.9,24,24,-12,1,1
C=CCOc1c(CNc2nccs2)cccc1OCC,0.8,32,14,36*,0.8,0.8
